Key:
Format in all cases: functional
Rattus norvegicus [1] = experiment: Compound was tested for the inhibition of rat reversed passive Arthus pleurisy after peroral administration of 5 mg/kg dose at 0.73+/-0.03 mL of exudate volume (injected intrapleurally); conditions: route oral
In short: (§1)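 Male Wistar rats (about 250 g) under ether received 0.2 mL rabbit anti-egg-albumin antiserum intrapleurally. Thirty min later they got 15 mg EA/100 g body weight in 0.1 mL saline iv. Compounds were given orally beforehand. Rats were killed 4.5 h after induction and the thoracic cavity rinsed with 5 mL saline. Exudate volume and infiltrated cell count were read as mean ± SE. % inhibition is versus control.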

Rattus norvegicus [2] = experiment: Antiinflammatory activity on Carrageenan rat's paw edema(CPE) after peroral administration of 30 mg/kg dose with control swelling of 75.8%; conditions: route oral
Rattus norvegicus [3] = experiment: Antiinflammatory activity on Carrageenan rat's paw edema(CPE) after peroral administration of 100 mg/kg dose with control swelling of 64.2%; conditions: route oral
Rattus norvegicus [4] = experiment: Compound was tested for the inhibition of rat reversed passive Arthus pleurisy after peroral administration of 10 mg/kg dose at 0.53+/-0.05 mL of exudate volume (injected intrapleurally); conditions: route oral
In short: (§2)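 Male Wistar rats (about 250 g) were given compound orally before the antiserum. Under ether anesthesia, 0.2 mL rabbit anti-egg albumin antiserum was injected intrapleurally. After 30 min, egg albumin (15 mg/100 g body weight in 0.1 mL saline) was given iv. Rats were killed 4.5 h later and the thoracic cavity was rinsed with 5 mL saline. Exudate volume and infiltrated cell number were measured, with inhibition % versus controls as mean ± SEM.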

Rattus norvegicus [5] = experiment: Inhibition of carrageenan-induced rat's paw edema (CPE) after peroral administration of 100 mg/kg dose.; conditions: route oral
In short: (§3)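 Male Wistar rats (about 150 g) were dosed orally with compound suspended in 5% arabic gum, 1 h before a subplantar hind-paw injection of 0.1 mL saline. The irritant was 1% zymosan for 33 or 1% λ-carrageenin for 34. Paw volume was measured by plethysmograph before dosing and at 4 h (zymosan) or 3 h (carrageenin). Swelling is relative to initial volume, as mean ± SEM. % inhibition is versus the control group's mean swelling.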

Rattus norvegicus [6] = experiment: Antiinflammatory activity on Carrageenan rat's paw edema(CPE) after peroral administration of 10 mg/kg dose with control swelling of 75.8%; conditions: route oral
Rattus norvegicus [7] = experiment: Antiinflammatory activity on Zymosan-induced rat's paw edema(ZPE) after peroral administration of 100 mg/kg dose with control swelling of 71.7%; conditions: route oral
In short: (§4)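 Male Wistar rats weighing about 150 g were dosed orally with compound suspended in 5% arabic gum. 1 h later, 1% zymosan in 0.1 mL saline was injected subplantarly into the hind paw. Paw volume was measured by plethysmograph before dosing and 4 h after zymosan, with edema as the volume difference. Inhibition % was derived from mean swelling versus the control group.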

Rattus norvegicus [8] = experiment: Compound was tested for the inhibition of rat reversed passive Arthus pleurisy after peroral administration of 5 mg/kg dose at 2.79 +/- 0.19*10e6 no of cells; conditions: route oral; in short: as §1
Rattus norvegicus [9] = experiment: Antiinflammatory activity on Zymosan-induced rat's paw edema(ZPE) after peroral administration of 30 mg/kg dose with control swelling of 68.1%; conditions: route oral; in short: as §4
Rattus norvegicus [10] = experiment: Compound was tested for the inhibition of rat reversed passive Arthus pleurisy after peroral administration of 10 mg/kg dose at 4.6+/-0.25*10e6 no of cells; conditions: route oral; in short: as §2
Rattus norvegicus [11] = experiment: Compound was tested for the inhibition of arachidonic acid-induced rat's paw edema(APE) after peroral administration of 10 mg/kg dose with control swelling of 51.6%; conditions: route oral
In short: (§5)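 Test: arachidonic acid paw edema in male Wistar rats of about 150 g. Oral dosing in 5% arabic gum came 1 h before subplantar injection of 1% arachidonic acid sodium salt in 0.1 mL saline into the hind paw. Plethysmograph paw volume was read before dosing and 1 h post-irritant, and edema = volume difference. % inhibition was taken from mean swelling against controls.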

Rattus norvegicus [12] = experiment: Compound was tested for the inhibition of rat reversed passive Arthus pleurisy after peroral administration of 100 mg/kg dose at 0.08 mL of exudate volume with 0.86 mL of control (injected intrapleurally); conditions: route oral; in short: as §2
Rattus norvegicus [13] = experiment: Compound was tested for the inhibition of arachidonic acid-induced rat's paw edema(APE) after peroral administration of 30 mg/kg dose with control swelling of 51.6%; conditions: route oral
Rattus norvegicus [14] = experiment: Compound was tested for the inhibition of rat reversed passive Arthus pleurisy after peroral administration of 100 mg/kg dose at 2.13+/-0.24*10e6 no of cells; conditions: route oral; in short: as §2
Rattus norvegicus [15] = experiment: Antiinflammatory activity on Zymosan-induced rat's paw edema(ZPE) after peroral administration of 10 mg/kg dose with control swelling of 68.1%; conditions: route oral; in short: as §4
Rattus norvegicus [16] = experiment: Compound was tested for the inhibition of rat reversed passive Arthus pleurisy after peroral administration of 25 mg/kg dose at 4.74+/-0.24*10e6 no of cells; conditions: route oral; in short: as §1
Rattus norvegicus [17] = experiment: Compound was tested for the inhibition of arachidonic acid-induced rat's paw edema(APE) after peroral administration of 30 mg/kg dose; conditions: route oral; in short: as §5
Rattus norvegicus [18] = experiment: Compound was tested for the inhibition of rat reversed passive Arthus pleurisy after peroral administration of 100 mg/kg dose at 2.13*10e6 no of cells with 3.86*10e6 cells of control; conditions: route oral; in short: as §2
Rattus norvegicus [19] = experiment: Compound was tested for the inhibition of arachidonic acid-induced rat's paw edema(APE) after peroral administration of 3 mg/kg dose; conditions: route oral; in short: as §5
Rattus norvegicus [20] = experiment: Compound was tested for the inhibition of rat reversed passive Arthus pleurisy after peroral administration of 25 mg/kg dose at 0.4+/-0.07 mL of exudate volume (injected intrapleurally); conditions: route oral; in short: as §1
Rattus norvegicus [21] = experiment: Compound was tested for the inhibition of arachidonic acid-induced rat's paw edema(APE) after peroral administration of 10 mg/kg dose; conditions: route oral; in short: as §5
Rattus norvegicus [22] = experiment: Compound was tested for the inhibition of Zymosan-induced rat's paw edema(ZPE) after peroral administration of 10 mg/kg dose; conditions: po; in short: as §4
Rattus norvegicus [23] = experiment: Compound was tested for the inhibition of arachidonic acid-induced rat's paw edema(APE) after peroral administration of 3 mg/kg dose with control swelling of 51.6%; conditions: route oral; in short: as §5
Rattus norvegicus [24] = experiment: Compound was tested for the inhibition of Carrageenan rat's paw edema(CPE) after peroral administration of 3 mg/kg dose; conditions: route oral
Rattus norvegicus [25] = experiment: Compound was tested for the inhibition of rat reversed passive Arthus pleurisy after peroral administration of 100 mg/kg dose at 0.08+/-0.01 mL of exudate volume (injected intrapleurally); conditions: route oral; in short: as §2
Rattus norvegicus [26] = experiment: Antiinflammatory activity on Zymosan-induced rat's paw edema(ZPE) after peroral administration of 3 mg/kg dose with control swelling of 68.1%; conditions: route oral; in short: as §4
Rattus norvegicus [27] = experiment: Compound was tested for the inhibition of Zymosan-induced rat's paw edema(ZPE) after peroral administration of 30 mg/kg dose; conditions: route oral; in short: as §4
Rattus norvegicus [28] = experiment: Inhibition of Zymosan-induced rat's paw edema(ZPE) after peroral administration of 100 mg/kg dose.; conditions: route oral; in short: as §3
Rattus norvegicus [29] = experiment: Antiinflammatory activity on Carrageenan rat's paw edema(CPE) after peroral administration of 3 mg/kg dose with control swelling of 75.8%; conditions: route oral
Rattus norvegicus [30] = experiment: Compound was tested for the inhibition of Zymosan-induced rat's paw edema(ZPE) after peroral administration of 3 mg/kg dose; conditions: route oral; in short: as §4
Rattus norvegicus [31] = experiment: Antiinflammatory activity on Zymosan-induced rat's paw edema(ZPE) after peroral administration of 3 mg/kg dose with control swelling of 55.1%; conditions: route oral; in short: as §4
Rattus norvegicus [32] = experiment: Antiinflammatory activity on Zymosan-induced rat's paw edema(ZPE) after peroral administration of 100 mg/kg dose with control swelling of 55.1%; conditions: route oral; in short: as §4
Rattus norvegicus [33] = experiment: Compound was tested for the inhibition of Carrageenan rat's paw edema(CPE) after peroral administration of 10 mg/kg dose; conditions: Rattus norvegicus, po
Rattus norvegicus [34] = experiment: Antiinflammatory activity on Zymosan-induced rat's paw edema(ZPE) after peroral administration of 10 mg/kg dose with control swelling of 55.1%; conditions: route oral; in short: as §4

Question: For O=C(Nc1ccncc1)c1c(O)c2cccnc2n(-c2ccccc2)c1=O, which inhibition in vivo at 5 mg/kg (Rattus norvegicus [1]) is on record?
Answer: -3.2%

Question: What about the Swelling (Rattus norvegicus [2]) of the same molecule?
Answer: 58.8%

Question: And the Swelling (Rattus norvegicus [3])?
Answer: 48.6%

Question: And the inhibition in vivo at 10 mg/kg (Rattus norvegicus [4])?
Answer: 32.9%

Question: What about the inhibition in vivo at 100 mg/kg (Rattus norvegicus [5]) of the same molecule?
Answer: 24.3%

Question: What about the Swelling (Rattus norvegicus [6]) of the same molecule?
Answer: 71.3%

Question: And the Swelling (Rattus norvegicus [7])?
Answer: 46.7%

Question: What about the inhibition in vivo at 5 mg/kg (Rattus norvegicus [8]) of the same molecule?
Answer: 26%

Question: What about the Swelling (Rattus norvegicus [9]) of the same molecule?
Answer: 48.5%

Question: What about the inhibition in vivo at 10 mg/kg (Rattus norvegicus [10]) of the same molecule?
Answer: 35.8%

Question: And the Swelling (Rattus norvegicus [11])?
Answer: 25.5%

Question: What about the inhibition in vivo at 100 mg/kg (Rattus norvegicus [12]) of the same molecule?
Answer: 100%

Question: And the Swelling (Rattus norvegicus [13])?
Answer: 29.1%

Question: What about the inhibition in vivo at 100 mg/kg (Rattus norvegicus [14]) of the same molecule?
Answer: 58.6%

Question: What about the Swelling (Rattus norvegicus [15]) of the same molecule?
Answer: 54.3%

Question: And the inhibition in vivo at 25 mg/kg (Rattus norvegicus [16])?
Answer: 33.3%

Question: What about the inhibition in vivo at 30 mg/kg (Rattus norvegicus [17]) of the same molecule?
Answer: 43.6%

Question: What about the inhibition in vivo at 100 mg/kg (Rattus norvegicus [18]) of the same molecule?
Answer: 58.6%

Question: And the inhibition in vivo at 3 mg/kg (Rattus norvegicus [19])?
Answer: 36%

Question: And the inhibition in vivo at 25 mg/kg (Rattus norvegicus [20])?
Answer: 51.4%

Question: What about the inhibition in vivo at 10 mg/kg (Rattus norvegicus [21]) of the same molecule?
Answer: 50.6%

Question: And the inhibition in vivo at 10 mg/kg (Rattus norvegicus [22])?
Answer: 20.3%

Question: What about the Swelling (Rattus norvegicus [23]) of the same molecule?
Answer: 33%

Question: And the inhibition in vivo at 3 mg/kg (Rattus norvegicus [24])?
Answer: 4.9%

Question: And the inhibition in vivo at 100 mg/kg (Rattus norvegicus [25])?
Answer: 100%

Question: What about the Swelling (Rattus norvegicus [26]) of the same molecule?
Answer: 60.6%

Question: What about the inhibition in vivo at 30 mg/kg (Rattus norvegicus [27]) of the same molecule?
Answer: 28.8%

Question: And the inhibition in vivo at 100 mg/kg (Rattus norvegicus [28])?
Answer: 34.9%

Question: And the Swelling (Rattus norvegicus [29])?
Answer: 72.1%

Question: What about the inhibition in vivo at 3 mg/kg (Rattus norvegicus [30]) of the same molecule?
Answer: 11.9%

Question: CN1C(C(=O)Nc2ccccn2)=C(O)c2ccccc2S1(=O)=O [PIROXICAM] was tested. Which Swelling (Rattus norvegicus [31]) did it give?
Answer: 53.9%

Question: And the Swelling (Rattus norvegicus [6])?
Answer: 25.8%

Question: And the Swelling (Rattus norvegicus [11])?
Answer: 42.7%

Question: And the Swelling (Rattus norvegicus [32])?
Answer: 50.3%

Question: And the inhibition in vivo at 10 mg/kg (Rattus norvegicus [33])?
Answer: 66%

Question: And the inhibition in vivo at 10 mg/kg (Rattus norvegicus [21])?
Answer: 17.2%

Question: What about the inhibition in vivo at 10 mg/kg (Rattus norvegicus [22]) of the same molecule?
Answer: 9.4%

Question: And the inhibition in vivo at 3 mg/kg (Rattus norvegicus [24])?
Answer: 54.6%

Question: What about the inhibition in vivo at 30 mg/kg (Rattus norvegicus [27]) of the same molecule?
Answer: 8.7%

Question: And the Swelling (Rattus norvegicus [34])?
Answer: 61.7%

Question: And the Swelling (Rattus norvegicus [29])?
Answer: 34.4%

Question: And the inhibition in vivo at 3 mg/kg (Rattus norvegicus [30])?
Answer: 2.2%

Source: ChEMBL document CHEMBL1126267, “A novel synthesis and potent antiinflammatory activity of 4-hydroxy-2(1H)-oxo-1-phenyl-1,8-naphthyridine-3-carboxamides” (1992)
